Results on 8 compounds are retold here after ChEMBL document CHEMBL2203158, “Fluorescent derivatives of AC-42 to probe bitopic orthosteric/allosteric binding mechanisms on muscarinic M1 receptors” (J Med Chem, 2012).

For orientation: Ki means a dissociation constant, usually derived from enzyme kinetics or from competition with a known ligand. High values mean weaker binding, low ones tighter binding. As a reminder, the IC50 is the concentration at which inhibition is half-maximal. As usually defined, the Kd is the equilibrium constant for the complex coming apart. A low value points to a tighter complex. The EC50 is the concentration at which the effect is half-maximal. In general, Emax refers to the maximal effect, on the per cent scale that the assay sets.

Active and inactive are the calls of the source. The calls are words filed in the database; no cut-off is given here. Where only a bound is given, the exact number is not on record here.

For experiment [1], the target named is T1, Muscarinic acetylcholine receptor M1 (Homo sapiens, UniProt P11229).
T1 sequence (P11229 whole entry): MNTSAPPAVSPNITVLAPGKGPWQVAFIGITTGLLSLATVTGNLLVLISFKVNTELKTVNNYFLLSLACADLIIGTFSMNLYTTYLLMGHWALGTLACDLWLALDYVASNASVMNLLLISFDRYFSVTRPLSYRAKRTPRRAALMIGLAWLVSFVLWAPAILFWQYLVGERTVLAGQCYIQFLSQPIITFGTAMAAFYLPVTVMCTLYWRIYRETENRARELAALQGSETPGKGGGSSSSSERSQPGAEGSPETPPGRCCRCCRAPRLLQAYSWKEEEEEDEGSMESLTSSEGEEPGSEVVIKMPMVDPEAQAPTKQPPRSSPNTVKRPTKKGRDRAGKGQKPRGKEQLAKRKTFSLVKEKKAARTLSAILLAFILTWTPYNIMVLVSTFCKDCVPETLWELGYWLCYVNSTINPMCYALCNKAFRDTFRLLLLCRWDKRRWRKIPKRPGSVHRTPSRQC
Description: Displacement of [3H]NMS from EGFP-fused human M1 receptor N-terminal truncated at 17 residues expressed in HEK293 cells after 22 hrs by liquid scintillation counting. The experiment is classed as cell-based. A general note: Displacement assays read how much labelled ligand stays bound in the presence of the test substance.

The target in experiment [2] is T2, Muscarinic acetylcholine receptor M1 (Homo sapiens) (UniProt P11229).
T2 sequence (whole entry): T1 sequence (P11229 whole entry)
Description: Partial agonist activity at EGFP-fused human M1 receptor N-terminal truncated at 17 residues expressed in HEK293 cells assessed as inhibition of carbachol induced calcium response at […] by fluorescence assay. The experiment is classed as functional, cell-based.

The target in experiment [3] is T1, Muscarinic acetylcholine receptor M1. The experiment is classed as cell-based, HEK293.
The target in experiment [4] is T2, Muscarinic acetylcholine receptor M1 (Homo sapiens). As to conditions: HEK293.
Experiment [5] has the same target. Put plainly: Allosteric modulation of EGFP-fused human M1 receptor N-terminal truncated at 17 residues expressed in HEK293 cells after 4 hrs by FRET assay in presence of para-LRB-AC42. The experiment is classed as cell-based. Put shortly:
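EGFP emission was read at 510 nm with excitation at 470 nm. Specific signal was the difference from 20 μM atropine. Kx and α came from an allosteric model fit, with three or more independent runs done in duplicate.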

For experiment [6] the target is unchanged. Put plainly: (§1) Antagonist activity at EGFP-fused human M1 receptor N-terminal truncated at 17 residues expressed in HEK293 cells assessed as inhibition of carbachol induced calcium response by fluorescence assay. The experiment is classed as functional, cell-based.
Experiment [7] concerns the target T1, Muscarinic acetylcholine receptor M1. Described as §1. The experiment is classed as functional, cell-based.
For experiment [8], the target named is Muscarinic acetylcholine receptor M3 (Homo sapiens) (UniProt P20309). Put plainly: Antagonist activity at human M3 receptor in HEK293 cells assessed as inhibition of 20 uM carbachol induced calcium response at 10 uM by fluorescence assay. The experiment is classed as functional, cell-based. The gist of the method:
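Nontransfected HEK cells (endogenous M3) loaded with 5 μM Indo-1 AM, 45 min, 37 °C, trypsin/EDTA harvested, suspended at 10⁶ cells/mL in Hepes buffer with 1 mg/mL BSA. Calcium read at 37 °C as 400 nm emission (338 nm excitation), peak normalized to 20 μM digitonin maximum.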

Experiment [9] concerns the target T1, Muscarinic acetylcholine receptor M1. Description: Binding affinity to EGFP-fused human M1 receptor N-terminal truncated at 17 residues expressed in HEK293 cells after 4 hrs by FRET assay. The experiment is classed as cell-based. The gist of the method:
(§2)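 EGFP emission was read at 510 nm; specific binding is atropine-sensitive fluorescence extinction. Kd, maximal FRET amplitude and Ki/Kx/α come from Hill or competitive/allosteric fits, mean ± SE, n≥3.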

Experiment [10] shares this target. Put plainly: Displacement of [3H]NMS from EGFP-fused human M1 receptor N-terminal truncated at 17 residues expressed in HEK293 cells assessed as reduction of [3H]NMS dissociation rate after 22 hrs by liquid scintillation counting. The experiment is classed as cell-based.
The target of experiment [11] is T2, Muscarinic acetylcholine receptor M1 (Homo sapiens). Put plainly: Binding affinity to EGFP-fused human M1 receptor N-terminal truncated at 17 residues expressed in HEK293 cells assessed as maximal amplitude after 4 hrs by FRET assay. The experiment is classed as cell-based. The gist of the method:
as §2

Experiment [12] deals with T1, Muscarinic acetylcholine receptor M1. Description: Partial agonist activity at EGFP-fused human M1 receptor N-terminal truncated at 11 residues expressed in HEK293 cells assessed as induction of calcium response by fluorescence assay. The experiment is classed as functional, cell-based. Put shortly: (§3)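 Stably transfected HEK293 cells (hygromycin-selected) were loaded with 5 μM Indo-1 AM for 45 min at 37 °C, then suspended at 10⁶ cells/mL in Hepes buffer with BSA. […] EC50 and Emax are mean ± SD of two determinations.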

The target is the same in experiment [13]. Put plainly: Partial agonist activity at EGFP-fused human full length M1 receptor expressed in HEK293 cells assessed as induction of calcium response by fluorescence assay. The experiment is classed as functional, cell-based. Put shortly: as §3
The target is the same in experiment [14]. Description: Partial agonist activity at human full length M1 receptor expressed in HEK293 cells assessed as induction of calcium response by fluorescence assay. The experiment is classed as functional, cell-based. Put shortly: as §3
The target is the same in experiment [15]. Put plainly: Partial agonist activity at EGFP-fused human M1 receptor N-terminal truncated at 17 residues expressed in HEK293 cells assessed as induction of calcium response by fluorescence assay. The experiment is classed as functional, cell-based. Put shortly:
as §3

For experiment [16], the target named is T2, Muscarinic acetylcholine receptor M1 (Homo sapiens). As to conditions: HEK293, 10 uM.
For experiment [17] the target is unchanged. As to conditions: HEK293, 200 nM.
The target is the same in experiment [18]. As to conditions: HEK293, 10 uM. This is another data set of the same source.
Experiment [19] shares this target. Description: Partial agonist activity at EGFP-fused human M1 receptor N-terminal truncated at 17 residues expressed in HEK293 cells assessed as inhibition of carbachol induced calcium response at 1 uM by fluorescence assay relative to control. The experiment is classed as functional, cell-based.

Sequence of Muscarinic acetylcholine receptor M3 (Homo sapiens) (P20309 whole entry, looked up): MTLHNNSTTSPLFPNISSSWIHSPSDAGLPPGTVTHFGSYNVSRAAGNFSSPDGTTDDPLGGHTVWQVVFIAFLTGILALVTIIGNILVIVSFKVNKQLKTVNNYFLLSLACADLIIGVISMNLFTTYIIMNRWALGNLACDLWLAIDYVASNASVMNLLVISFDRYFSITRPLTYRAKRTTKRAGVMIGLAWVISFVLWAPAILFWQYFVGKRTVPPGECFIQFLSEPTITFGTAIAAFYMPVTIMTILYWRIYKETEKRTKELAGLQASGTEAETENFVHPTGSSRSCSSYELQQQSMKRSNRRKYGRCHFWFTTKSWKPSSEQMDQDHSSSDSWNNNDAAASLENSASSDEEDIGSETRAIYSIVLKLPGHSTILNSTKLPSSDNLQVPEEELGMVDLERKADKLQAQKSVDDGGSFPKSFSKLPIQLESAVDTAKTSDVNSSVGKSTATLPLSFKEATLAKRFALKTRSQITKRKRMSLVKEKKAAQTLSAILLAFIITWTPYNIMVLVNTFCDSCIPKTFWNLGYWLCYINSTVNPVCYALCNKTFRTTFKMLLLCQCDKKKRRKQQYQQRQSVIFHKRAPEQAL

`CCN(CC)c1ccc2c(-c3ccc(S(=O)(=O)O)cc3S(=O)(=O)[O-])c3ccc(=[N+](CC)CC)cc-3oc2c1` gave a Ki in [1] above 1000 µM. The outcome in experiment [2] was inactive.

For the compound `COc1cc2c(cc1OC)[C@@]13CCN4CC5=CCO[C@H]6CC(=O)N2[C@H]1[C@H]6[C@H]5C[C@H]43` [BRUCINE], the Ki in experiment [3] is 44.7 µM. In experiment [4], this compound came in with a pKx of 4.59.

As for `C#C[C@]1(O)CC[C@H]2[C@@H]3CC[C@H]4Cc5nc6nc7ccccc7n6cc5C[C@]4(C)[C@H]3CC[C@@]21C`, the pKx in experiment [5] turned out to be 5.03.

Regarding `Clc1ccc2c(c1)N=C(N1CCNCC1)c1ccccc1N2` [N-DESMETHYLCLOZAPINE], in experiment [5], the pKx worked out at 6.92. Further, in [1], the Ki is 0.0603 µM.

Regarding `Cc1ccccc1C(=O)CCCN1CCC(CCCCCN)CC1`, the values for the Ki in experiment [3] and in experiment [1] were 1.29 µM and 1.95 µM, respectively. The inhibition result in [6] is “Dose-dependent effect”. For the same compound, the IC50 in experiment [7] stood at 3.7 µM. Moreover, the inhibition entry in [8] is “inactive”.

For `CCN(CC)c1ccc2c(-c3ccc(S(=O)(=O)NCCCCCC4CCN(CCCC(=O)c5ccccc5C)CC4)cc3S(=O)(=O)[O-])c3ccc(=[N+](CC)CC)cc-3oc2c1`, the affinity in [9], expressed as Kd, was 0.794 µM. The EC50 in experiment [10] was 25.1 µM. Further, the affinity in [1], expressed as Ki, was 1 µM. The inhibition result in experiment [6] is “Dose-dependent effect”. In experiment [7], the IC50 worked out at 0.3 µM. Further, the Activity in experiment [11] was 26.5%. Moreover, the inhibition entry in [8] was “inactive”.

With `CCCCC1CCN(CCCC(=O)c2ccccc2C)CC1`, the 50% effective concentration (EC50) in experiment [12] is 0.72 µM; in [13] it was 0.21 µM; in experiment [14], 0.74 µM; in experiment [15] it was 0.45 µM. For the same compound, the values for the Ki in experiment [3] and in experiment [1] were 0.891 µM and 1.74 µM, respectively. In addition, the inhibition result in [16], in [17] and in [18] was “inactive” in each case.

As for `CCN(CC)c1ccc2c(-c3ccc(S(=O)(=O)[O-])cc3S(=O)(=O)NCCCCCC3CCN(CCCC(=O)c4ccccc4C)CC3)c3ccc(=[N+](CC)CC)cc-3oc2c1`, in experiment [19], the Emax was found to be 20%.
